Screening results from PubChem.
Only some compounds are listed: those with a hit (about 3.8% of all), similar ones and a draw of the others.
Beta2AR agonist: agonists of human beta-2 adrenergic receptor inducing internalization. Am2.2-beta2AR cells, FAP receptor internalization, flow cytometry. actives 0.43% (n = 340,000). P07550. response, % (concentration not given with the values);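 active means response above a set limit, near 3 SD of response in nonfluorescent compounds, cut at about 42% in these data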
Target sequence (P07550 whole entry, looked up): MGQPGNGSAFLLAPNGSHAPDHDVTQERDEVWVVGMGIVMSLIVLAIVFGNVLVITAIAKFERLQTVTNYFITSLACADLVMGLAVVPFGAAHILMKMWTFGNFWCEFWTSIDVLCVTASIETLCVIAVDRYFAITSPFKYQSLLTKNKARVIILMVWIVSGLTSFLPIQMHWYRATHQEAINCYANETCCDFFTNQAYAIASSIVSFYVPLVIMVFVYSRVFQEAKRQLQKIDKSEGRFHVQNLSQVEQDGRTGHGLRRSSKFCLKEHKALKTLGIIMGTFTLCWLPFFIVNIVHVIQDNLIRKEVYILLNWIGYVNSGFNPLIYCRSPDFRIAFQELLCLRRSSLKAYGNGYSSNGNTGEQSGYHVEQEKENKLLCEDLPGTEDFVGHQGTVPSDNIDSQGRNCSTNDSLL
Granule exo inh: lytic granule exocytosis inhibition. inhibition, % at 10 µM. actives 0.66% (n = 360,000). TALL-104 LAMP-1 surface exposure, flow cytometry; cells stimulated with thapsigargin and PMA;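 active means inhibition above about 55%, limit read from the data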
MPTP inh: permeability transition pore inhibition; isolated mouse mitochondria, Ca2+ swelling absorbance, 30 min; inhibition, % at 10 µM; actives 1.4% (n = 360,000); AID 602449;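 active means inhibition of 50% or more, scaled per plate between neutral and stimulator controls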;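 further: 0% = DMSO wells given calcium and 100% = 1 mM EGTA wells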
V-ATPase pH: alters yeast V-ATPase proton transport; response, % at 10 µM; actives 0.37% (n = 350,000); S. cerevisiae, pHLuorin cytosolic pH fluorescence; in the data active means response mostly above about 7.3%, no sharp cut-off; inactive means mostly below about 5.4%; further: actives read high
rCAG RNA binder: binds r(CAG) RNA repeats; r(CAG) RNA repeat, TO-PRO-1 dye displacement fluorescence; inhibition, % at 3 µM; actives 1.3% (n = 370,000); AID 651821;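 active means inhibition above the plate cutoff, the mean of all test compounds on that plate plus 3 SD, cut at about 35% in these data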;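 further: 0% = DMSO alone and 100% = 100 µM mitoxantrone as full dye displacement; higher means more dye released from RNA so lower well fluorescence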
T cell HTS: T cell immune modulation candidate | 2C CD8+ T cell-vesicle binding, flow cytometry; stronger effect = lower value | response (vesicle binding), % at 7 µM | actives 0.068% (n = 330,000) | AID 2052;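 active means response, share of CD8 T cells binding vesicles, and their 90th percentile fluorescence all below set limits, cut at about 80% in these data, passing the limit was not always enough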;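 further: values below 100% mean blocked vesicle binding to the CD8+ T cells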
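Material: murine 2C transgenic CD8+ T lymphocytes / Also added: QL9-peptide-loaded Drosophila micro-vesicles bearing Ld, ICAM-1 and B7-1 / Schedule: binding step 1.5 h, 37 °C, antibody labelling 20 min, ice / Signal: flow cytometry, PE anti-B7-1 (FL2) versus Alexa647 anti-CD8 (FL8), PFA-fixed / Evaluation: percent CD8+ FL2 mean versus row control / Benchmarks: naked versus QL9-loaded vesicles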
Beta2AR ag CP1: human beta-2 adrenergic receptor agonism, cherry pick; Am2.2-beta2AR cells, FAP surface receptor, flow cytometry; stronger effect = lower value; shares compounds with Beta2AR agonist; actives 25% (n = 1,100); percent response (surface receptor), % at 10 µM;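 active means surface receptor percent response at or below 58%, roughly 3 SD from nonfluorescent compounds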
FAP fluor counter: counter-screen for beta-2AR agonists: fluorescence in Am2.2 cells; shares compounds with Beta2AR agonist; FAP fluorogen flow cytometry, fluorescence counterscreen; stronger effect = lower value; calls only at 10 µM; 1,100 tested, under 10 active; AID 588765;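 active means percent response below a set limit in fluorescence channel 1 and below 50% in channel 8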
Numbers without * were called inactive; ! = not active in a repeat.

For COc1ccc(S(=O)(=O)N(C)CC(=O)N2CCN(c3ccc(F)cc3)CC2)cc1OC the results were Beta2AR agonist 2, Granule exo inh -1, MPTP inh 0, V-ATPase pH 3, rCAG RNA binder 3, T cell HTS 255, Beta2AR ag CP1 5.1*! and FAP fluor counter inactive.
Screening COCCCNC(=O)C[C@H]1C[C@@]2(C(=O)OC)C(=C[C@H](C3CCCC3)O[C@@H]2C)N(Cc2ccccc2)C1=O returned rCAG RNA binder 0.
Screening COc1ccc(C(=O)Nc2cc(-c3nn4c(C)nnc4s3)ccc2C)cc1 returned Beta2AR agonist -8, Granule exo inh -1, MPTP inh -1, V-ATPase pH 0, rCAG RNA binder 6 and T cell HTS 202.
Screening CC(C)N1CCCCC(NC(=O)c2ccc(Br)cc2)C1=O (stereo not drawn) returned rCAG RNA binder 4.
CCCCS(=O)(=O)N1CCCc2nc(-c3ccc(F)cc3)ccc21 was read as rCAG RNA binder 5.
For O=C(COc1ccc(S(=O)(=O)N2CCOCC2)cc1)Nc1ccccc1F the results were Beta2AR agonist 3, Granule exo inh 36, MPTP inh -2, V-ATPase pH 3, rCAG RNA binder -5, T cell HTS 368, Beta2AR ag CP1 98 and FAP fluor counter inactive.
Screening O=C(COc1ccc2c3c(c(=O)oc2c1)CCCC3)N[C@@H](Cc1ccccc1)C(=O)O returned Beta2AR agonist -20, Granule exo inh -4, MPTP inh 0, V-ATPase pH 0, rCAG RNA binder 26 and T cell HTS 188.
`CC(CCc1ccc(O)cc1)NCCc1ccc(O)c(O)c1` (stereo not drawn) gave Beta2AR agonist 2, Granule exo inh 7, MPTP inh 3, V-ATPase pH -2, rCAG RNA binder 5, T cell HTS 308, Beta2AR ag CP1 86 and FAP fluor counter inactive.
For Cc1cc(C)n2nc(C(=O)Nc3cccc(S(=O)(=O)N(C)c4ccccc4)c3)nc2n1 the results were Beta2AR agonist 75*, Granule exo inh 0, MPTP inh 1, V-ATPase pH -2, rCAG RNA binder 4, T cell HTS 296, Beta2AR ag CP1 12* and FAP fluor counter inactive.
Cc1ccc(NC(=O)C(c2ccccc2)c2ccccc2)c(O)c1 was read as Beta2AR agonist 48*, Granule exo inh -6, MPTP inh 3, V-ATPase pH 4, rCAG RNA binder 10, T cell HTS 162, Beta2AR ag CP1 104 and FAP fluor counter inactive.
For NS(=O)(=O)c1ccc(OCCCN2CCC(C(O)(c3ccccc3)c3ccccc3)CC2)cc1 the results were rCAG RNA binder 2.
CCN(CC)S(=O)(=O)c1cc([N+](=O)[O-])ccc1NNC(=O)Nc1ccccc1OC was read as Beta2AR agonist 1, Granule exo inh 0, MPTP inh 3, V-ATPase pH 12, rCAG RNA binder 9 and T cell HTS 232.
Screening COc1ccc(C[C@H]2CN3C(=NC[C@@H]3Cc3ccc(O)cc3)N2CCNC(=O)c2ccc(C)c(Br)c2)cc1 returned Beta2AR agonist 47*, Granule exo inh 0, MPTP inh 1, V-ATPase pH -2, rCAG RNA binder 8, Beta2AR ag CP1 94 and FAP fluor counter inactive.
For Cc1ccc(-n2c(SCC(=O)O)nc3sc4c(c3c2=O)CCCC4)cc1 the results were Beta2AR agonist 4, Granule exo inh 2, MPTP inh 0, V-ATPase pH -3, rCAG RNA binder 25 and T cell HTS 235.
Screening O=[N+]([O-])c1cnc(Sc2ccncn2)s1 returned Beta2AR agonist 92*, Granule exo inh 61*, MPTP inh 4, V-ATPase pH 9, rCAG RNA binder -1, T cell HTS 112, Beta2AR ag CP1 16* and FAP fluor counter inactive.
For Cc1ccc(S(=O)(=O)N2CCCC2C(=O)NCCc2nc3ccccc3[nH]2)cc1 (stereo not drawn) the results were Beta2AR agonist 50*, Granule exo inh 0, MPTP inh 0, V-ATPase pH -4, rCAG RNA binder -5, T cell HTS 554, Beta2AR ag CP1 117 and FAP fluor counter inactive.
CCOc1cc(CNc2ccc3c(c2)OCCO3)cc(Br)c1OC was read as Beta2AR agonist 46*, Granule exo inh 11, MPTP inh 0, V-ATPase pH 5, rCAG RNA binder 4, T cell HTS 223, Beta2AR ag CP1 87 and FAP fluor counter inactive.
Screening Cc1cc(NS(=O)(=O)c2ccc(NC(=O)CSc3nnc(-c4cccnc4)n3-c3ccccc3)cc2)nc(C)n1 returned rCAG RNA binder 14.
For COc1cccc(/C=N/Nc2nc3ccccc3n3cnnc23)c1 the results were Beta2AR agonist 3, Granule exo inh 6, MPTP inh 1, V-ATPase pH -1, rCAG RNA binder -1 and T cell HTS 157.
Screening CC1(C)CC(=O)C=C(C#CC2CC2)C1 returned rCAG RNA binder 6.
O=C(Nc1ccc(F)cc1Cl)C1CCCN1S(=O)(=O)c1cccc2cccnc12 (stereo not drawn) was read as rCAG RNA binder 0.
Screening CN1CCN(CCc2nc3cc(NC(=O)COc4ccccc4)ccc3n2C)CC1 returned Beta2AR agonist -17, Granule exo inh -3, MPTP inh 0, V-ATPase pH -1, rCAG RNA binder -9, T cell HTS 400, Beta2AR ag CP1 129 and FAP fluor counter inactive.
For COc1ccc(S(=O)(=O)N(C)CC(=O)N2CCN(c3ccccc3)CC2)cc1 the results were Beta2AR agonist -15, Granule exo inh -5, MPTP inh -2, V-ATPase pH -2, rCAG RNA binder 0, T cell HTS 572, Beta2AR ag CP1 124 and FAP fluor counter inactive.
Screening Cc1ccc(CC(=O)Nc2ccc(F)c([N+](=O)[O-])c2)cc1 returned Beta2AR agonist 0, Granule exo inh -1, MPTP inh -1, V-ATPase pH -2, rCAG RNA binder 1 and T cell HTS 518.
`O=C(O)Cn1cnc2c(OCc3ccccc3)ncnc21` gave Beta2AR agonist -3, Granule exo inh 0, MPTP inh -2, V-ATPase pH 4, rCAG RNA binder 0 and T cell HTS 646.
Screening Cc1cc(C)cc(NC(=O)C(OC(=O)c2sccc2C)c2ccccc2)c1 (stereo not drawn) returned Beta2AR agonist 64*, Granule exo inh -6, MPTP inh 2, V-ATPase pH 3, rCAG RNA binder 3, T cell HTS 359, Beta2AR ag CP1 95 and FAP fluor counter inactive.
